Results published in article PMC3573810 (Drug Design, Development and Therapy, 2013).

Experiments:
[1] = system: Salmonella typhimurium TA1535; format: cell-based; settings: NaN3 1 μg/plate alone, no bichalcophene
How it was run: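 Overnight S. typhimurium TA1535 diluted 10−7, shaken 30 min at 37°C in phosphate buffer with NaN3 (1 μg/plate) plus test compound (10 and 20 μM, or 5 and 10 μM for two compounds) or NaN3 alone. Colonies counted on triplicate plates after 24 h and compared with untreated bacteria. ANOVA with Fisher's PLSD, P<0.05.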

[2] = system: Salmonella typhimurium TA1535; assay: Antimutagenicity assay against sodium azide; format: cell-based
How it was run: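 S. typhimurium TA1535 exposed at 37°C for 30 min to test compound (10 and 20 μM, or 5 and 10 μM for two compounds) and NaN3 (1 μg/plate). Pre-exposure adds NaN3 after the 30 min compound step; co-exposure combines all three together. Plated on minimal glucose agar; revertants counted after 48 h, triplicate. Mutant frequency = mutant colonies/viable colonies.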

[N-]=[N+]=[N-].[Na+] [NaN3, sodium azide]
Viability, % of control [1]: 105 % of control
Viability, colonies/plate [1]: 36.9 ± 4.3 colonies/plate
NaN3 mutagenicity, revertant colonies/plate ([2]; NaN3 1 μg/plate alone, spontaneous 34.3 ± 4.0): 384.7 ± 14.7 (0) revertant colonies/plate
Mutant frequency ([2]; NaN3 alone, mutant colonies (Table 6)/viable colonies (Table 3)): 10.43 (100)
